High-throughput results as filed in PubChem BioAssay.
An excerpt weighted towards active compounds, which were near 3.1% of everything screened.
KCNQ1 block: inhibitors of human KCNQ1 channel, primary screen, cell-based, thallium flux, high-throughput; CHO-K1 KCNQ1, FluxOR thallium flux fluorescence; hits give high values; 310,000 compounds, 1.3% hits; Potassium voltage-gated channel subfamily KQT member 1 (Homo sapiens), P51787; B-score at 10 µM;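 active = compounds whose thallium flux B-score, printed positive for inhibition, exceeds three library SD while starting fluorescence stays within three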;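 note: channel opened by potassium depolarization with thallium stimulus after 20 min compound exposure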
Target sequence (P51787 whole entry, looked up): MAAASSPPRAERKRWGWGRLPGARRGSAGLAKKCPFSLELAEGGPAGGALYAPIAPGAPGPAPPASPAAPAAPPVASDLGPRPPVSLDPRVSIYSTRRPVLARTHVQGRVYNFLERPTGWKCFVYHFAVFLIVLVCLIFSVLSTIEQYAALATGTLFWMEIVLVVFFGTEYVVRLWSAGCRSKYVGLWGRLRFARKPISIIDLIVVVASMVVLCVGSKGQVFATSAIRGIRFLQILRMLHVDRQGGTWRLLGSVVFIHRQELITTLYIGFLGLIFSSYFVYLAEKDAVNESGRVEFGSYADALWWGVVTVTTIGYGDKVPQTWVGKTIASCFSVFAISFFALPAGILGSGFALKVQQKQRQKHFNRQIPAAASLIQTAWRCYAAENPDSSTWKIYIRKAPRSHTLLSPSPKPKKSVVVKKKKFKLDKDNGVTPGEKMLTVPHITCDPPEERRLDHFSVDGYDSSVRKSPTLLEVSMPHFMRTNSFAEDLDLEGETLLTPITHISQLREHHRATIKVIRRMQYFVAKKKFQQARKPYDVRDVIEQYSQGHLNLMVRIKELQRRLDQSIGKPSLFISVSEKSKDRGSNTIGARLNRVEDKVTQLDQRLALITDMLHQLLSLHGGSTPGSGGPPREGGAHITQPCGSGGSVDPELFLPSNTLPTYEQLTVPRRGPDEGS
KCNQ1 pot: potentiators or activators of KCNQ1 channel, primary screen, cell-based, thallium flux, high-throughput | Potassium voltage-gated channel subfamily KQT member 1 (Homo sapiens), P51787 | CHO-K1 KCNQ1, thallium flux FluxOR fluorescence; hits give high values | B-score at 10 µM | 310,000 compounds, 0.35% hits;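 active = fluorescence ratio B-score, a plate-corrected score, at least three library SD, with initial intensity B-score within 5 SD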
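Schedule – 37 °C overnight plating, 90-min dark dye load, 20-min compound pretreatment · System – stable KCNQ1 CHO-K1 line · Probe or stimulus – thallium- and potassium-containing depolarizing buffer · Measured by – kinetic FluxOR fluorescence, 10 s baseline plus 110 s post-stimulus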
KCNK3 inh: human KCNK3 channel inhibitors, primary screen, CHO cells, FluxOR thallium flux, B-score | Potassium channel subfamily K member 3 (Homo sapiens), O14649 | FluxOR fluorescence; hits give low values | B-score at 10 µM | 340,000 compounds, 0.84% hits | AID 602410, 2012;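 active = B-score under library mean minus 4 SD, starting fluorescence ratio at most library mean plus 5 SD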;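 note: more negative B-score means stronger inhibition of thallium flux through KCNK3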
KCNK9 block: KCNK9 potassium channel inhibitors, primary screen, HEK293 cells, thallium flux; 310,000 compounds, 1.2% hits; AID 488922, 2010; B-score at 10 µM; FluxOR thallium flux fluorescence; hits give low values;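 active = ratio B-score over 3 SD below the library mean, with starting fluorescence within 5 SD of its mean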;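 note: negative B-score means less thallium flux so channel inhibition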
hERG rescue: hERG rescue from dofetilide block, primary screen, cell-based, CHO-hERG, FluxOR thallium flux, dofetilide IC70. dofetilide IC70 present. activation (rescue from dofetilide block), less the hit threshold, % at 10 µM. 310,000 compounds, 0.51% hits;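 active = activation above the mean of controls blocked by dofetilide plus 5 SD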;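 note: thallium influx through hERG after potassium depolarization seen as dye fluorescence rise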
KCNQ1 block val: KCNQ1 potassium channel inhibitors, confirmation, cell-based, Tl flux, duplicate. inhibition, % at 10 µM. AID 588353, 2011. KCNQ1 cell line, FluxOR thallium flux fluorescence. 1,600 compounds, 93% hits. shares compounds with KCNQ1 block;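 active = primary screen active, with duplicate mean exceeding buffer control mean plus 3 SD of buffer wells, cut at about 28% in these data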;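 note: 0% = buffer control ratio and 100% = XE991 inhibitor control ratio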
CHO KCNQ1 ctr: thallium flux effects in parental CHO cells, counter-screen for KCNQ1 inhibitor project, cell-based, Tl flux | 1,600 compounds, 21% hits | parental CHO-K1, FluxOR thallium flux fluorescence ratio; hits give low values; zero means no signal rise above baseline | fluorescence ratio (Tl flux) at 10 µM | shares compounds with KCNQ1 block | AID 588366, 2011;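 active = mean of duplicate thallium-flux fluorescence ratios in parental host cells more than 5 SD below the buffer control mean, cut at about 0.38 in these data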;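 note: ratio is peak minus minimum fluorescence divided by baseline fluorescence; actives read low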
KCNQ1 ephys val: KCNQ1 channel inhibitors, confirmation, orthogonal assay, cell-based, automated electrophysiology; KCNQ1-CHO cells, automated patch clamp current; AID 624120, 2012; shares compounds with KCNQ1 block; 490 compounds, 20% hits; calls only at 10 µM;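 active = KCNQ1 current drop exceeding 3 SD of negative control wells, seen in both duplicate runs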;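 note: steady state current during a 2 s step from -80 to +40 mV; negative values mean current inhibition and positive values mean potentiation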
KCNQ2 spec: KCNQ2 channel inhibition, selectivity assay for KCNQ1 inhibitor project, cell-based. shares compounds with KCNQ1 block. KCNQ2 cells, FluxOR thallium flux fluorescence. inhibition, % at 10 µM. 1,600 compounds, 71% hits. AID 651746, 2012;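 active = mean percent inhibition of the KCNQ2 thallium signal more than 5 SD above the buffer-only control wells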;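 note: KCNQ2 expressed in CHO cells; 0% = buffer control wells and 100% = XE-991 inhibitor control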
KCNQ1 KCNE1 spec: KCNQ1/KCNE1 channel inhibition, selectivity assay for KCNQ1 inhibitor project, CHO-K1 cells, thallium flux, FluxOR; shares compounds with KCNQ1 block; inhibition, % at 10 µM; 1,600 compounds, 77% hits; FluxOR thallium flux fluorescence;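 active = mean percent inhibition of duplicate wells above the buffer-only control mean plus 3 SD of those controls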;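 note: 0% = buffer only wells and 100% = XE-991 inhibitor control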
An asterisk follows results filed as active; i = inactive; nt = not tested or not shown; + = active, no number.

SMILES	KCNQ1 block	KCNQ1 pot	KCNK3 inh	KCNK9 block	hERG rescue	KCNQ1 block val	CHO KCNQ1 ctr	KCNQ2 spec	KCNQ1 KCNE1 spec	others
Cc1ccc(-c2nc(=S)c3c(n2Cc2ccco2)CCCC3)cc1	nt	nt	i	nt	nt	nt	nt	nt	nt
Fc1ccc(NC(=S)Nc2cccc(Cl)c2)cc1	6*	i	i	i	-18	48*	0.51	i	36%*
COc1ccc(-c2csc(NC(=O)C3CCN(c4ncnc5sc(C)c(C)c45)CC3)n2)cc1OC	9*	i	i	i	-16	122*	0.41	83%*	103%*	KCNQ1 ephys val=i
CCOc1ccc(NC(=S)Nc2ccc3nsnc3c2)cc1	6*	i	i	i	-2	82*	0.49	70%*	48%*
O=C(CN(CCc1ccccc1)S(=O)(=O)c1ccc(Cl)cc1)N/N=C/c1ccccc1C(=O)O	i	i	i	i	-11	nt	nt	nt	nt
CCCCCC(=O)NC(=S)NC1C2CC3CC(C2)CC1C3 (stereo not given)	7*	i	i	i	-10	66*	0.48	79%*	64%*
CN(c1ccccc1)S(=O)(=O)c1cccc(C(=O)OCC(=O)NCc2ccccc2)c1	nt	nt	i	nt	nt	nt	nt	nt	nt
C=CCSc1nsc(NC(=O)Nc2ccc(F)cc2)n1	14*	i	i	i	-11	64*	0.51	i	i
CC(C)(C)n1nc2c(c1NC(=O)COc1ccc(Cl)cc1)CS(=O)(=O)C2	i	i	i	i	-8	nt	nt	nt	nt
COc1ccccc1N1CCN(C(=O)NC23CC4CC(CC(C4)C2)C3)CC1	i	i	i	i	-9	nt	nt	nt	nt
COc1cc2c(cc1OC)CN(C(=O)c1ccc(-c3ccccc3)cc1)CC2	i	i	i	i	-14	nt	nt	nt	nt
Cc1ccc(N(C(=O)c2ccco2)C(C(=O)NC2CCCC2)c2ccco2)c(C)c1 (stereo not given)	7*	i	i	i	-9	82*	0.44	76%*	61%*
O=C(NNC(=O)c1sc2ccccc2c1Cl)Nc1ccc(Cl)cc1	i	i	i	i	-10	nt	nt	nt	nt
COc1cc(C)c(NC(=O)C(=S)N2CCCC2)cc1C	i	i	i	i	-16	nt	nt	nt	nt
COc1ccc(S(=O)(=O)n2nc(-c3cc(OC)c(OC)c(OC)c3)cc2N)cc1OC	nt	nt	i	nt	nt	nt	nt	nt	nt
Cc1ccccc1/C=C/c1nc2ccccc2c(=O)n1Cc1ccccc1	i	i	i	i	-3	nt	nt	nt	nt
N#Cc1nc(COc2ccccc2Cl)oc1NCc1ccc(F)cc1	i	i	i	i	-11	nt	nt	nt	nt
COc1ccc(N=c2cc(-c3ccc(OC)cc3)oc3ccccc23)cc1	12*	i	i	i	-11	147*	0.36*	i	+
CC(C)(C)c1ccc(C2=CSC3=NCCN23)cc1	7*	i	i	i	-2	43*	0.46	i	46%*
Cn1cc(CNC(=O)c2cc(COc3ccc4c(c3)CCCC4)on2)cn1	i	i	i	i	-12	nt	nt	nt	nt
CCOc1ccc(NC(=O)Nc2ccc3nsnc3c2)cc1	12*	i	i	i	-11	27*	0.55	i	i
CCCc1cc(C(=O)Nc2ccc(C(=O)c3ccc(C)cc3)cc2)n(C)n1	11*	i	i	i	-30	170*	0.36*	140%*	+
Cc1cc(C(=O)OCc2nnc(-c3ccccc3)o2)c(C)n1-c1ccccc1	10*	i	i	i	-8	132*	0.33*	108%*	173%*
C=CCN(C(=O)c1cccc(N2C(=O)C3CC=CC(C)C3C2=O)c1)c1ccccc1 (stereo not given)	i	i	i	i	-11	nt	nt	nt	nt
Cc1ccc(NC(=O)C2CCN(S(=O)(=O)c3ccc4c(c3)NC(=O)C(C)S4)CC2)cc1C (stereo not given)	8*	i	i	i	-10	138*	0.48	117%*	128%*	KCNQ1 ephys val=i
SMILES	KCNQ1 block	KCNQ1 pot	KCNK3 inh	KCNK9 block	hERG rescue	KCNQ1 block val	CHO KCNQ1 ctr	KCNQ2 spec	KCNQ1 KCNE1 spec	others
COc1ccccc1CNC(=O)CCC(=O)N1CC(C)Sc2ccccc21 (stereo not given)	i	i	i	i	-9	nt	nt	nt	nt
COc1cccc(NC(=O)c2nc(S(C)(=O)=O)ncc2Cl)c1	7*	i	i	i	-7	0	0.43	i	52%*
Cc1csc(NC(=O)C(Cc2ccccc2)n2cccc2)n1 (stereo not given)	13*	i	i	i	-18	54*	0.45	62%*	86%*
S=C(NCc1ccc(Cl)c(Cl)c1)NCc1ccco1	6*	i	i	i	-12	70*	0.49	i	104%*
CCOc1ccccc1N1CCN(Cc2ccc(OC)c(OC)c2OC)CC1	i	i	i	i	-10	nt	nt	nt	nt
Cc1cc(Nc2ccccc2)nc2cc(O)ccc12	7*	i	i	i	-19	40*	0.47	i	i
CCOc1ccc(N2CC(C(=O)Nc3c(C)n(C)n(-c4ccccc4)c3=O)CC2=O)cc1 (stereo not given)	i	i	i	i	-11	nt	nt	nt	nt
COc1ccc(-c2nc(NC(=O)c3cc(C(C)(C)C)nn3C)sc2C)cc1	16*	i	i	i	-13	128*	0.41	89%*	126%*	KCNQ1 ephys val=i
